# Sampled rows, rich in hits. Any-hit rate of the full collection: about 4.5%.
# TAAR1 ag – human TAAR1 agonism; Q96RJ0; CHO RD-HGA16 TAAR1, Fluo-8 calcium fluorescence; vehicle wells 0%, saturating PEA agonist 100%; activation, % at 3 µM; hit rate 0.99% among 360,000;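 active = activation above the mean activation of all test compounds in the run plus 3 SD, cut at about 38% in these data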
#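 Test system: RD-HGA16 (CHO) cells co-expressing Gα16 and hTAAR1 | Doses: Single dose, 3 µM | Schedule: 17-24 h seeding, 75 min 37 °C dye, 30 min RT | Evaluation: % activation from peak over basal fluorescence ratio, DMSO-to-PEA scaled | Technique: Kinetic Fluo-8 calcium fluorescence | Benchmarks: Low control DMSO, high control PEA (EC100)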
# TAAR1 antagonist – human TAAR1 antagonism. Q96RJ0. CHO RD-HGA16 TAAR1, Fluo-8 calcium fluorescence, antagonist. inhibition, % at 3 µM. hit rate 1.5% among 360,000;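 active = inhibition above a per-plate cutoff, the mean inhibition of test compounds on that plate plus 3 SD, cut at about 49% in these data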;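 also: 0% = DMSO plus EC80 beta-PEA response and 100% = DMSO alone without agonist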
#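 Test system: RD-HGA16 CHO cells with stable hTAAR1 and Gα16 / Probe or stimulus: EC80 β-phenethylamine stimulus / Times: seeding 17-24 h prior, 75-min 37 °C, 30-min RT dye loading / Detection: Fluo-8 calcium-sensitive fluorescence / Read-out basis: % inhibition scaled between DMSO and EC80 PEA controls / Repeats: singlicate, one well per test compound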
# OX1R antag-1 – antagonists of human orexin 1 receptor; O43613; CHO/OX1R cells, Fluo-8 calcium fluorescence, orexin A; inhibition, % at 5 µM; hit rate 0.43% among 330,000; AID 434989;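 active = inhibition above its plate's threshold, mean inhibition of all tested compounds on the plate plus 3 SD, cut at about 37% in these data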;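 also: 0% = orexin A challenge wells and 100% = SB-334867-A antagonist wells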
# Target sequence (O43613 whole entry, looked up): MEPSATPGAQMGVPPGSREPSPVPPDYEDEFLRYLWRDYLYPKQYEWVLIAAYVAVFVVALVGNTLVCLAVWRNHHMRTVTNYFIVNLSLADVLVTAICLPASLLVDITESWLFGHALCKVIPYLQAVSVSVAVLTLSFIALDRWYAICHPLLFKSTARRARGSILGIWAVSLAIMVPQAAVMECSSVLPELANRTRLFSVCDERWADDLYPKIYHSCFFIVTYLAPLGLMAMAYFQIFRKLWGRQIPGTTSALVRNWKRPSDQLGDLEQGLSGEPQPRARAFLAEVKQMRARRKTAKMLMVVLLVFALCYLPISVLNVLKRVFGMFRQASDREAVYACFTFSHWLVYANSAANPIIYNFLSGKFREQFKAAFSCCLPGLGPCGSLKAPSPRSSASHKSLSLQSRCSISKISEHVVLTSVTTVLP
# CHO parental Ca – counter-screen: ATP calcium response change in parental CHO cells; parental CHO-K1, ATP-induced calcium, Fluo-8 fluorescence; inhibition, % at 5.6 µM; hit rate 0.63% among 330,000;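 active = inhibition above that plate's mean sample inhibition plus 3 SD, cut at about 26% in these data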;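 also: 0% = ATP-challenged DMSO wells and 100% = DMSO wells without ATP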
#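 Measured by: calcium-sensitive Fluo-8 fluorescence / Test system: CHO parental line / Controls: ATP-challenged DMSO wells low, unchallenged DMSO wells high / Measure: % inhibition / Compound: single nominal dose of 5.6 µM per compound / Replicates: single well per compound, no replicates / Reagent: ATP as calcium-mobilizing challenge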
# GPR7 antagonist – antagonists of human GPR7 (neuropeptides B/W receptor 1); P48145; GPR7-expressing cells, fluorescence antagonist assay; inhibition, % at 4.4 µM; hit rate 1.1% among 290,000; AID 1861; in the data active = inhibition above about 16%, passing the limit was not always enough;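 also: cells stimulated with the agonist NPW; 0% = agonist with vehicle and 100% = vehicle without agonist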
# Target sequence (P48145 whole entry, looked up): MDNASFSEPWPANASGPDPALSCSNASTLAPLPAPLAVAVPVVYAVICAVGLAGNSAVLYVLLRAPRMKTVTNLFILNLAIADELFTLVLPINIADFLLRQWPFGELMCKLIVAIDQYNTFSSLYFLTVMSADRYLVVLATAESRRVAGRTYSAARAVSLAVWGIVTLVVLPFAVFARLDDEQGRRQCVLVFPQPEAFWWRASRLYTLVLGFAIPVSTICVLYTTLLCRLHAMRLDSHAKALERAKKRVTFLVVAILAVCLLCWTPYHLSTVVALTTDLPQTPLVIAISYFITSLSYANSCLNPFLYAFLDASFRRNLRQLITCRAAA
# OX1R antag-2 – OX1R (human) antagonism | O43613 | OX1R-expressing cells, FRET antagonist read-out | inhibition, % at 6.6 µM | hit rate 1.8% among 330,000 | AID 485270; in the data active = inhibition mostly above about 38%, no sharp cut-off; inactive = mostly below about 40%;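 also: 0% = agonist challenge alone and 100% = reference antagonist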
# GPR7 antag cf – confirmation of human GPR7 antagonists. shares compounds with GPR7 antagonist. GPR7-expressing cells, calcium fluorescence antagonist mode. inhibition, % at 4.4 µM. hit rate 52% among 2,400; in the data active = inhibition above about 24%;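 also: stimulated with the GPR7 agonist NPW; 0% = agonist plus vehicle and 100% = vehicle alone without agonist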
# MCHR1 antag – antagonizes human MCHR1, a GPR7 antagonist counter-screen | shares compounds with GPR7 antagonist | MCHR1-expressing cells, fluorescence antagonist assay | inhibition, % at 4.4 µM | hit rate 62% among 2,400 | AID 2148; in the data active = inhibition above about 22%;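 also: 0% = vehicle with agonist and 100% = vehicle without agonist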
# OX1R Ca confirm – confirmation of human orexin 1 receptor antagonists | shares compounds with OX1R antag-1 | CHO/OX1R cells, orexin A calcium Fluo-8 fluorescence | inhibition, % at 5 µM | hit rate 38% among 1,100; in the data active = inhibition above about 29%;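 also: 0% = agonist challenge alone and 100% = reference antagonist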
# CHO Ca triplic – signal in parental CHO cells, OX1R antagonist counter-screen; inhibition, % at 5.6 µM; shares compounds with OX1R antag-1; parental CHO-K1, ATP-induced calcium, Fluo-8 fluorescence; hit rate 9.3% among 1,100;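 active = inhibition above a per-plate limit, the mean inhibition of that plate's test compounds plus 3 SD, cut at about 25% in these data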;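 also: 0% = ATP challenge with DMSO and 100% = DMSO without ATP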
# TAAR1 ag conf – confirmation of human TAAR1 agonists; shares compounds with TAAR1 ag; CHO RD-HGA16 TAAR1, Fluo-8 calcium fluorescence; scaled: DMSO 0%, maximal phenethylamine 100%; activation, % at 3 µM; hit rate 82% among 2,400;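 active = activation above a cutoff set at the run's mean compound activation plus 3 SD, cut at about 39% in these data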
# Ga16 ag counter – nonselective agonist in parental cells, TAAR1 agonist counter-screen; shares compounds with TAAR1 ag; CHO-Ga16 parental, Fluo-8 calcium fluorescence; normalized to maximal ATP response, DMSO zero; activation, % at 3 µM; hit rate 50% among 2,400;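 active = activation above the run cutoff, the mean activation over all tested wells plus 3 SD, cut at about 12% in these data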;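 also: 0% = DMSO wells and 100% = maximal ATP response on the peak over basal ratio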
# TAAR1 desensitize – counter-screen for human TAAR1 agonists: agonists that desensitize TAAR1; AID 651951; shares compounds with TAAR1 ag; inhibition, % at 3 µM; hit rate 46% among 2,400; CHO RD-HGA16 hTAAR1, Fluo-8 calcium, beta-PEA response inhibition;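 active = inhibition above the run cutoff, the mean inhibition of all test compounds plus 3 SD, cut at about 49% in these data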;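 also: beta-PEA stimulus applied at its EC80; loss of beta-PEA calcium signal after compound pretreatment read as receptor desensitization; 0% = DMSO with beta-PEA at EC80 and 100% = DMSO alone without agonist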
# Ga16 antag count – counter-screen for TAAR1 agonists: nonselective Ga16 antagonists. shares compounds with TAAR1 ag. CHO-Ga16 ATP-induced calcium, Fluo-8 fluorescence. inhibition, % at 3 µM. hit rate 39% among 2,400;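 active = inhibition above the plate's mean compound inhibition plus 3 SD, computed per plate, cut at about 22% in these data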;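 also: 0% = EC80 ATP with DMSO and 100% = DMSO wells without ATP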
# Starred values were filed as active, the others as inactive; x = not tested or not shown.
SMILES,TAAR1 ag,TAAR1 antagonist,OX1R antag-1,CHO parental Ca,GPR7 antagonist,OX1R antag-2,GPR7 antag cf,MCHR1 antag,TAAR1 ag conf,Ga16 ag counter,TAAR1 desensitize,Ga16 antag count,others
NC(=O)c1ncn([C@@H]2O[C@H](C(=O)N[C@H](Cc3c[nH]c4ccccc34)C(=O)N3CCN(C(=O)C4CC4)CC3)[C@@H](O)[C@H]2O)n1,2,-16,x,x,x,x,x,x,x,x,x,x,
CCCCCCCCCCOC(=O)Cn1c(COc2ccccc2OC)[n+](C)c2ccccc21,66*,90*,77*,84*,53*,32,98*,107*,79*,91*,94*,100*,
CCCN(CC(=O)Nc1ccccc1C)C(=O)c1ccc(OCc2c(C)noc2C)cc1,2,8,x,x,x,x,x,x,x,x,x,x,
CCNC(=O)C12CCC(C)(C(=O)O1)C2(C)C (configuration not stated),0,2,22,5,-19,3,x,x,x,x,x,x,OX1R Ca confirm=7;CHO Ca triplic=1
CCCCCCCOC(=O)C[N+](C)(C)CCOC1CC2CCC1(C)C2(C)C (configuration not stated),56*,31,x,x,28*,x,67*,87*,74*,38*,48,35*,
O=C(CNS(=O)(=O)c1ccc([N+](=O)[O-])cc1)N/N=C\c1ccc(O)cc1,68*,68*,7,6,41*,7,46*,34*,101*,39*,89*,63*,
CCN(CC)C(=O)Oc1nnc(SC(C)C)n1-c1ccc(Cl)cc1,0,5,-15,-15,-6,5,x,x,x,x,x,x,
Cc1cc(NS(=O)(=O)c2ccccc2)ccc1NS(=O)(=O)c1ccccc1,5,-10,x,x,x,x,x,x,x,x,x,x,
COc1cc2c3c(c1OC)C(=O)CC3CCCC2 (configuration not stated),-1,-20,x,x,x,x,x,x,x,x,x,x,
O=C(COc1ccc(Br)cc1CNCCc1ccccc1)NCc1ccccc1,94*,69*,-27,-1,31*,-2,40*,54*,89*,25*,80*,43*,
COc1ccc(NC(=O)COC(=O)c2c3c(nc4ccccc24)CCCC3)cc1,16,48,-14,-12,13,14,x,x,x,x,x,x,
CCCCNC(=O)CCC(=O)NNc1nc2ccccc2c2nc(C)nn12,0,-6,-14,-1,-12,18,x,x,x,x,x,x,
O=C(NCCC1=CCCCC1)c1coc(=O)c(Br)c1,62*,14,-30,-10,33*,16,14,24*,48*,1,2,-1,
CCNC(=O)N(C)c1c(CC)nc2ccc(C(=O)N3CCN(C(=O)c4ccco4)CC3)cn12,2,-3,x,x,x,x,x,x,x,x,x,x,
CCOC(=O)N1CCN(C(=O)c2ccc3c(c2)NC(=O)C(N2CCOCC2)S3)CC1 (configuration not stated),7,-5,28,6,-8,9,x,x,x,x,x,x,OX1R Ca confirm=4;CHO Ca triplic=-1
O=C(N/N=C/c1ccc(O)cc1)c1ccc(COc2cc(Cl)ccc2Cl)o1,93*,76*,67*,59*,53*,5,68*,78*,98*,69*,87*,59*,
COc1ccc(C(=O)/C=C/c2ccccc2)c(OC)c1,0,4,2,-7,-7,33,x,x,x,x,x,x,
COc1ccccc1-n1c(SCC(N)=O)nnc1-c1ccc(S(=O)(=O)N2CCCCC2)cc1,52*,-4,-14,-8,39*,10,42*,16,27,9,20,24*,
Cc1nn(S(=O)(=O)c2cccs2)c(C)c1Sc1ccccc1,x,x,x,x,-6,x,x,x,x,x,x,x,
CCN(CC(=O)Nc1ccc(NC(C)=O)cc1)C(=O)C1(c2ccc(Cl)cc2)CCC1,5,11,x,x,x,x,x,x,x,x,x,x,
CCC(C)NCCOc1ccc(C(C)(C)c2ccccc2)cc1 (configuration not stated),54*,-7,-6,3,22*,-7,27*,30*,69*,39*,34,26*,
Cc1cccc(N/C(N)=N/c2nc(C)cc(C)n2)c1,58*,56*,17,23,28*,14,39*,54*,80*,43*,81*,53*,
CC(=O)Nc1ccc(Sc2ncccc2C(=O)Nc2ccc(OC(F)(F)F)cc2)cn1,139*,104*,88*,77*,97*,10,98*,103*,143*,107*,104*,90*,
Cc1nc2nc(C)c(CCC(=O)NC(C)c3ccc4c(c3)OCCO4)c(C)n2n1 (configuration not stated),2,-11,-6,9,-5,12,x,x,x,x,x,x,
COC(=O)c1ccc(CNC(=O)CN2C(=O)NC(Cc3ccccc3)(c3ccccc3)C2=O)cc1 (configuration not stated),-1,0,x,x,x,x,x,x,x,x,x,x,
Cc1n[nH]c(C)c1N1C(=O)c2cccc3c(N4CCCCCC4)ccc(c23)C1=O,148*,82*,90*,76*,52*,14,41*,56*,88*,119*,74*,82*,
Cc1ccc(C(=O)CSC2=C(C#N)C(c3ccco3)CC(=O)N2)c(C)c1 (configuration not stated),74*,30,36,20,41*,13,71*,64*,48*,25*,40,24*,OX1R Ca confirm=39*;CHO Ca triplic=10
CN(/N=C/c1ccc(-c2ccc([N+](=O)[O-])cc2)o1)c1ccccc1,66*,68*,60*,53*,45*,28,56*,71*,44*,71*,63*,74*,

# Bioassay records as filed in PubChem BioAssay.
